Test results reported in ChEMBL document CHEMBL4699498 (J Med Chem, 2020).
Activity calls are given as the source filed them. The calls are words filed in the database; no cut-off is given here.

What was measured:
[1] = target: T1, Protein cereblon/Poly [ADP-ribose] polymerase 1 (Homo sapiens, UniProt P09874+Q96SW2); assay: Protac activity at CRBN/PARP1 in human SW-620 cells assessed as induction of PARP1 degradation at 30 nM incubated for 24 hrs in presence of 0.1 to 1 uM CRBN ligand pomalidomide by Western blot analysis; assay type: cell-based
Target sequence in this assay (P09874 2-1014 limits assumed): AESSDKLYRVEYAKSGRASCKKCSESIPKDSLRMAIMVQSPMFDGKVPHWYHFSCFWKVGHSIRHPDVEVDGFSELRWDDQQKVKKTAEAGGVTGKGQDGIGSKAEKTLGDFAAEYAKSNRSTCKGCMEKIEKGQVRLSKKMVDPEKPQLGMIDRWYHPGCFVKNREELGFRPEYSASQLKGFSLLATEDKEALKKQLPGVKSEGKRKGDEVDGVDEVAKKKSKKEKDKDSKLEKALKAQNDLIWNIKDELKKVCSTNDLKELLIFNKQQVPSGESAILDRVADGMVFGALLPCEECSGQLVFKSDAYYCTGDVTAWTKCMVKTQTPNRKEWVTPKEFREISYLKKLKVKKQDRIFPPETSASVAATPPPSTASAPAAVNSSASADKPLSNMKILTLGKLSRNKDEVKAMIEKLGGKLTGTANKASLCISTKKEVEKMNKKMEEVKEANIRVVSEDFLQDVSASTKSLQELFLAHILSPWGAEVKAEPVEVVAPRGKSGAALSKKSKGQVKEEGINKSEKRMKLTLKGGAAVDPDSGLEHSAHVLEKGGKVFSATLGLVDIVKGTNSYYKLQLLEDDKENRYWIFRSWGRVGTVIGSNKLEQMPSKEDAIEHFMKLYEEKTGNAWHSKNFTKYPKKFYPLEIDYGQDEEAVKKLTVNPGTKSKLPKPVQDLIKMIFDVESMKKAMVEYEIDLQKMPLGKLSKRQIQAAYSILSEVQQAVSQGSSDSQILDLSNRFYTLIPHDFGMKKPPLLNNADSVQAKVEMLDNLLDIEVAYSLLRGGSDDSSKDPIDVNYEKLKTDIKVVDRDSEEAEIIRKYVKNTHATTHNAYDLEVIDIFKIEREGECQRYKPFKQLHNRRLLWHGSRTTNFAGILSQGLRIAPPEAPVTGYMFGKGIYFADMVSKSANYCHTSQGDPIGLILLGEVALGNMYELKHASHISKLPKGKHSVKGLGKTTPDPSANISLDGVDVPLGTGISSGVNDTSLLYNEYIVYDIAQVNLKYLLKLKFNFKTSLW
Target sequence in this assay (Q96SW2 whole entry partner): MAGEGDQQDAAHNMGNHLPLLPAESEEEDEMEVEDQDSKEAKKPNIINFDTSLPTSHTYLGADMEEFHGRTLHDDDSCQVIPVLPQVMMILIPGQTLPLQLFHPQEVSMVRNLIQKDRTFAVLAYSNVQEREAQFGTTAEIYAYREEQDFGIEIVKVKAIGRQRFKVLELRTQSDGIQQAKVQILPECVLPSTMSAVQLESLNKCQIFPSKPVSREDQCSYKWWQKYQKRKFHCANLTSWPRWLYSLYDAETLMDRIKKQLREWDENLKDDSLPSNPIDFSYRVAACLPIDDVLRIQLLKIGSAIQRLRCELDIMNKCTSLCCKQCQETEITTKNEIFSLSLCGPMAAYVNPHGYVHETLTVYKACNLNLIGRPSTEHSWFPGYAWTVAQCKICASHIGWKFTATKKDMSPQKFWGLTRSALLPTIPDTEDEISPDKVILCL

MCF-10A = assay: Cytotoxicity against human MCF-10A cells assessed as reduction in cell viability incubated for 120 hrs by CCK-8 assay; assay type: cell-based
MDA-MB-436 [2] = assay: Induction of DNA damage in human MDA-MB-436 cells assessed as increase in gammaH2AX foci formation incubated for 24 hrs by Western blot analysis; assay type: functional, cell-based; details: dose microM 0.1-10, time 24.0 hrs
How it was run: (§1)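 MDA-MB-436 (BRCA1-/-) or Capan-1 (BRCA2-/-) cells were treated 24 h at the indicated concentrations. Lysis was in RIPA buffer with protease inhibitors, and 20-30 μg protein was run on SDS-PAGE. Blots were probed for γH2AX, with β-tubulin as the loading control, and detected by ECL.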

[3] = target: T1, Protein cereblon/Poly [ADP-ribose] polymerase 1; assay: Protac activity at CRBN/PARP1 in human MDA-MB-436 cells assessed as induction of PARP1 degradation at 100 nM measured after 5 days by Western blot analysis; assay type: cell-based; details: time 5.0 day
How it was run: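 MDA-MB-436 cells kept at 100 nM for up to 5 days; PARP1 followed by western blot against β-tubulin.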
Target sequence in this assay (P09874 2-1014 limits assumed): as the sequence (P09874 2-1014 limits assumed) above
Target sequence in this assay (Q96SW2 whole entry partner): as the sequence (Q96SW2 whole entry partner) above

[4] = target: T1, Protein cereblon/Poly [ADP-ribose] polymerase 1; assay: Protac activity at CRBN/PARP1 in human PC-3 cells assessed as induction of PARP1 degradation at 30 nM incubated for 1 to 24 hrs by Western blot analysis; assay type: cell-based; details: time hrs 1-24
Target sequence in this assay (P09874 2-1014 limits assumed): as the sequence (P09874 2-1014 limits assumed) above
Target sequence in this assay (Q96SW2 whole entry partner): as the sequence (Q96SW2 whole entry partner) above

[5] = AUC (0 to infinity) in ICR mouse at 25 mg/kg, ip by LC-tandem mass spectrometry analysis; assay type: ADME, organism-based; parameters: time infinity, route intraperitoneal, dose 25 mg/kg; details: in vivo
How it was run: (§2)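 Female ICR mice (20-23 g, 6-7 weeks old, n = 3) received a single 25 mg/kg intraperitoneal dose formulated in 5% DMSO/15% Solutol HS15/80% D5W. Plasma was sampled at 0.5, 1, 2, 4, 6, 8 and 24 h and protein-precipitated with methanol. Compound was quantified by LC-MS/MS against a standard curve.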

CAPAN-1 = assay: Induction of DNA damage in human Capan1 cells assessed as increase in gammaH2AX foci formation incubated for 24 hrs by Western blot analysis; assay type: functional, cell-based; details: dose microM 0.1-10, time 24.0 hrs; how it was run: as §1
[6] = target: T1, Protein cereblon/Poly [ADP-ribose] polymerase 1; assay: Protac activity at CRBN/PARP1 in human MDA-MB-436 cells assessed as reduction in PARP1 protein level at 0.01 to 10 uM incubated for 12 hrs by western blot analysis; assay type: cell-based; details: dose microM 0.01-10, time 12.0 hrs
How it was run: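 MDA-MB-436 or SW620 cells dosed at 1, 10, 100, 1000 nM and 10 µM for 12 h; PARP1 assessed by western blot of RIPA lysates (20-30 µg protein), β-tubulin as loading control.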
Target sequence in this assay (P09874 2-1014 limits assumed): as the sequence (P09874 2-1014 limits assumed) above
Target sequence in this assay (Q96SW2 whole entry partner): as the sequence (Q96SW2 whole entry partner) above

[7] = target: T1, Protein cereblon/Poly [ADP-ribose] polymerase 1; assay: Protac activity at CRBN/PARP1 in human HCC1937 cells assessed as induction of PARP1 degradation measured after 24 hrs by Western blot analysis; assay type: cell-based
How it was run: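 The cell line was treated 24 h across a concentration range. PARP1 was measured by western blot against β-tubulin. DC50 is the average of two biologically independent experiments.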
Target sequence in this assay (P09874 whole entry): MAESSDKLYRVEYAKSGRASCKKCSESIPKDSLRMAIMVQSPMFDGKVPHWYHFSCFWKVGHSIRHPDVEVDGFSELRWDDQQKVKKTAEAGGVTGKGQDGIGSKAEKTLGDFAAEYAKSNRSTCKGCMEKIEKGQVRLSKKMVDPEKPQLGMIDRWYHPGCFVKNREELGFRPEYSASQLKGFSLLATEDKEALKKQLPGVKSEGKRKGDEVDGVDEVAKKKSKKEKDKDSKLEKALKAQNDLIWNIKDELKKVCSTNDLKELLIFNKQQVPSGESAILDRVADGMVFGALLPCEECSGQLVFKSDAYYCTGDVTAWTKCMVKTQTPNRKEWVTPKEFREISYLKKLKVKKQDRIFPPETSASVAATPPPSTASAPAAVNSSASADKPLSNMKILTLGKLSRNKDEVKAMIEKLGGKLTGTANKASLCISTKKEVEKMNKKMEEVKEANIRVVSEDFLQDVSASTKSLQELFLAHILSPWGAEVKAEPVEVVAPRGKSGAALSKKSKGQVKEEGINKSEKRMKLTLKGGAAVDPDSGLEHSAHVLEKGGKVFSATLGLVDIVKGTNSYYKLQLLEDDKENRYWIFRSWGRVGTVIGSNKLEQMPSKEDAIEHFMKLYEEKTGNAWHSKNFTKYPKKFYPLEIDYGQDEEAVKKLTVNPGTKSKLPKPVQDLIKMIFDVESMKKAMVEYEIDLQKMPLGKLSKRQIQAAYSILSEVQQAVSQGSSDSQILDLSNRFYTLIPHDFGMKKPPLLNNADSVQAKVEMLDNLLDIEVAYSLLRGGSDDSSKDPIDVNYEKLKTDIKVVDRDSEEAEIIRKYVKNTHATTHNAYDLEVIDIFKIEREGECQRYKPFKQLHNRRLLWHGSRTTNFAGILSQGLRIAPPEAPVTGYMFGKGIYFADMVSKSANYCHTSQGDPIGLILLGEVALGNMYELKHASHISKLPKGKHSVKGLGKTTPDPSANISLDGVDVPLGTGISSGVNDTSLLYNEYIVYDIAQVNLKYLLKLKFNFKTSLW
Target sequence in this assay (Q96SW2 whole entry): as the sequence (Q96SW2 whole entry partner) above

[8] = target: T1, Protein cereblon/Poly [ADP-ribose] polymerase 1; assay: Protac activity at CRBN/PARP1 in human HCC1937 cells assessed as induction of PARP1 degradation at 30 nM incubated for 1 to 24 hrs by Western blot analysis; assay type: cell-based; details: time hrs 1-24
Target sequence in this assay (P09874 2-1014 limits assumed): as the sequence (P09874 2-1014 limits assumed) above
Target sequence in this assay (Q96SW2 whole entry partner): as the sequence (Q96SW2 whole entry partner) above

MDA-MB-436 [9] = assay: Antiproliferative activity against human MDA-MB-436 cells assessed as cell growth inhibition incubated for 7 days by CCK-8 assay; assay type: functional, cell-based; details: MDA-MB-436, 168 h
How it was run: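 Cells were sub-cultured at least twice and seeded for 24 h before dosing. Compounds came from 10 mM DMSO stocks, given as 10 points of 3-fold serial dilution starting at 10-20 μM. Incubation was about 7 days (Capan-1 13 days) at 37 °C, 5% CO2. Read-out was CCK-8 absorbance at 450 nm, as % growth versus DMSO wells (duplicate wells). IC50 was fitted by nonlinear regression; three independent experiments.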

[10] = target: T1, Protein cereblon/Poly [ADP-ribose] polymerase 1; assay: Protac activity at CRBN/PARP1 in human SW-620 cells assessed as induction of PARP1 degradation at 30 nM incubated for 24 hrs in presence of NEDD8-activating E1 enzyme inhibitor MLN4924 by Western blot analysis; assay type: cell-based
Target sequence in this assay (P09874 2-1014 limits assumed): as the sequence (P09874 2-1014 limits assumed) above
Target sequence in this assay (Q96SW2 whole entry partner): as the sequence (Q96SW2 whole entry partner) above

[11] = target: T1, Protein cereblon/Poly [ADP-ribose] polymerase 1; assay: Protac activity at CRBN/PARP1 in human Capan1 cells assessed as PARP1 protein degradation at 1 to 10 nM incubated for 24 hrs by western blot analysis; assay type: cell-based; details: CAPAN-1, dose nM 1-10, time 24.0 hrs
How it was run: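 Capan-1 cells were treated 24 h (1-1000 nM, or a wider dose range for DC50). Lysis was in RIPA buffer with protease inhibitors, and 20-30 μg protein was blotted. PARP1 was normalized to β-tubulin and to DMSO control, quantified by densitometry. DC50 came from two independent experiments.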

[12] = target: T1, Protein cereblon/Poly [ADP-ribose] polymerase 1; assay: Protac activity at CRBN/PARP1 in human MDA-MB-436 cells assessed as induction of PARP1 degradation incubated for 24 hrs by Western blot analysis; assay type: cell-based
How it was run: (§3)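 Concentration-response over a wide range, 24 h exposure; PARP1 quantified by western blot and normalized to β-tubulin density; DC50 derived from two biologically independent experiments.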
Target sequence in this assay (P09874 whole entry): as the sequence (P09874 whole entry) above
Target sequence in this assay (Q96SW2 whole entry): as the sequence (Q96SW2 whole entry partner) above

[13] = target: T1, Protein cereblon/Poly [ADP-ribose] polymerase 1; assay: Protac activity at CRBN/PARP1 in human MDA-MB-436 cells assessed as induction of PARP1 degradation at 30 nM incubated for 24 hrs in presence of NEDD8-activating E1 enzyme inhibitor MLN4924 by Western blot analysis
HUVEC = assay: Cytotoxicity against HUVEC assessed as reduction in cell viability incubated for 120 hrs by CCK-8 assay; assay type: cell-based; details: human
[14] = target: T1, Protein cereblon/Poly [ADP-ribose] polymerase 1; assay: Protac activity at CRBN/PARP1 in human SW-620 cells assessed as induction of PARP1 degradation at 30 nM incubated for 24 hrs in presence of proteasome inhibitor carfilzomib by Western blot analysis; assay type: cell-based
[15] = target: T1, Protein cereblon/Poly [ADP-ribose] polymerase 1; assay: Protac activity at CRBN/PARP1 in human MDA-MB-436 cells assessed as PARP1 protein degradation at 1 to 10 nM incubated for 24 hrs by western blot analysis; assay type: cell-based; details: dose nM 1-10, time 24.0 hrs
SW-620 = assay: Potentiation of TMZ induced antitumor activity against SW-620 cells xenografted in Balb/c mouse assessed as tumor growth suppression administered intraperitoneally once daily for 5 days; assay type: functional; details: dose mg/kg 5-10, time 5.0 day
How it was run: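 Male BALB/c nude mice carried SW620 xenografts (6×10^6 cells s.c.), randomized at ~150 mm³ (6 per group). TMZ 50 mg/kg was given orally once daily on days 0-4, 45 min after the partner drug. Partners were 5 or 10 mg/kg intraperitoneally or 10 mg/kg by oral gavage, daily for 5 days. Vehicle was 5% DMSO/20% PEG400/10% Cremophor EL/65% saline. Tumor volume and body weight were recorded 2-3 times weekly.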

[16] = Plasma concentration in ICR mouse at 25 mg/kg, ip at 4 hrs postinjection by LC-tandem mass spectrometry analysis; assay type: ADME, organism-based; how it was run: as §2
[17] = target: T1, Protein cereblon/Poly [ADP-ribose] polymerase 1; assay: Protac activity at CRBN/PARP1 in human PC-3 cells assessed as induction of PARP1 degradation measured after 24 hrs by Western blot analysis; assay type: cell-based; how it was run: as §3
Target sequence in this assay (P09874 whole entry): as the sequence (P09874 whole entry) above
Target sequence in this assay (Q96SW2 whole entry): as the sequence (Q96SW2 whole entry partner) above

O=C(CCCCCCCCCCC(=O)N1CCN(C(=O)c2cc(Cc3n[nH]c(=O)c4ccccc34)ccc2F)CC1)NCCNc1cccc2c1C(=O)N(C1CCC(=O)NC1=O)C2=O (stereo unspecified)
Activity [1]: inactive
Activity (MCF-10A): Non-Toxic
Activity (MDA-MB-436 [2]): Dose-dependent effect
Activity [3]: Active
Activity [4]: Active
AUC(0-inf) [5]: 5360 ng·h/mL
Activity (CAPAN-1): Dose-dependent effect
Activity [6]: Active
DC50 [7]: 0.384 nM
Activity [8]: Active
IC50 (MDA-MB-436 [9]): 19 nM
Activity [10]: inactive
Activity [11]: Active
DC50 [12]: 1.26 nM
Activity [13]: inactive
Activity (HUVEC): Non-Toxic
Activity [14]: inactive
Activity [15]: Active
Activity (SW-620): Dose-dependent effect
concentration at 4 h [16]: 182 nM
DC50 [17]: 0.578 nM
